Active and inactive are the calls of the source. The rule behind the calls is not given here.

This note sets out measurements from ChEMBL document CHEMBL1150837, “New sesquiterpene derivatives from the sponge Dysidea species with a selective inhibitor profile against human phospholipase A2 and other leukocyte functions” (J Nat Prod, 2001).

In series [1] the target is Acidic phospholipase A2 2 (Naja naja) (UniProt P15445). The series is described as follows: Inhibition of Naja naja venom group 1 secretory phospholipase A2 at 10 uM by liquid scintillation counting. The gist of the method: (§1)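 Enzyme diluted in 100 mM Tris-HCl, 1 mM CaCl2, pH 7.5, preincubated 5 min at 37 °C with compound or vehicle. Substrate was autoclaved E. coli CECT 101 membranes labelled with [3H]oleic acid. Reaction ran 15 min, stopped with ice-cold BSA (0.07% w/v final), spun 1200g 10 min at 4 °C, supernatant counted. IC50 from ≥4 concentrations; mean ± SEM, n = 6.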
Chain of Acidic phospholipase A2 2 (Naja naja) (P15445 whole entry): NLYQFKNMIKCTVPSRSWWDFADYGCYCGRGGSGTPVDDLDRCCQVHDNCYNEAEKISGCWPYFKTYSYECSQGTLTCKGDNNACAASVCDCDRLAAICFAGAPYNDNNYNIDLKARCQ

Series [2] has as its target T1, Cytosolic phospholipase A2 (Mus musculus) (UniProt P47713).
T1 sequence (whole entry): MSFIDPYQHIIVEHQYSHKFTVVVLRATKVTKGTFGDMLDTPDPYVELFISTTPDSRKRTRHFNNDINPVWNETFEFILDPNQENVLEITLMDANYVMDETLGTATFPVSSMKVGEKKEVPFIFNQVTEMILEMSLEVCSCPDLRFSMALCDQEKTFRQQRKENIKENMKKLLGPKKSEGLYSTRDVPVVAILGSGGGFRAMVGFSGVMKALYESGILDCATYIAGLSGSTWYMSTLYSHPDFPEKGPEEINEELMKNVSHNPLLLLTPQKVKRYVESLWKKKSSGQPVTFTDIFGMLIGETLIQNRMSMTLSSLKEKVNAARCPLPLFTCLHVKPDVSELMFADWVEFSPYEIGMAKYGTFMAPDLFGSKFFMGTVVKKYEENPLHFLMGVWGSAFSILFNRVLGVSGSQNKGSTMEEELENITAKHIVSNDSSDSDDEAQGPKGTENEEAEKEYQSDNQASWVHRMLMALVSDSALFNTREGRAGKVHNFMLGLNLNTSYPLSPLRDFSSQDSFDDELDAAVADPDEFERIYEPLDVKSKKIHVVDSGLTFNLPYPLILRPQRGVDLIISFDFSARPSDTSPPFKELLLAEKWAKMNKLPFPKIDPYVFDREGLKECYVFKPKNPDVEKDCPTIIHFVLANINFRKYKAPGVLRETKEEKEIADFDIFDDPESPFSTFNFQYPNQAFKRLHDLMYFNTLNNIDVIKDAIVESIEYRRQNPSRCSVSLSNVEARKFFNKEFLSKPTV
The series is described as follows: Inhibition of group 4 cytosolic phospholipase A2 in mouse RAW264.7 cells at 10 uM. The class given is cell-based. A digest of the protocol:
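Enzyme was the cytosolic fraction of RAW 264.7 macrophages. Substrate 1-palmitoyl-2-[14C]arachidonyl-sn-glycero-3-phosphocholine. Compound added in methanol (<1% final) just before the enzyme. Incubation 60 min at 37 °C, stopped with isopropanol-heptane-H2SO4. Released arachidonate extracted into hexane, cleaned on silica gel and counted. Mean ± SEM, n = 6.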

The target in series [3] is Phospholipase A2, major isoenzyme (Sus scrofa) (UniProt P00592). The series is described as follows: Inhibition of pig pancreatic group 1 secretory phospholipase A2 at 10 uM by liquid scintillation counting. The gist of the method:
(§2)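 Substrate was E. coli CECT 101 membranes labelled with [3H]oleic acid and autoclaved. Enzyme in 100 mM Tris-HCl/1 mM CaCl2, pH 7.5, was preincubated 5 min at 37 °C with compound or vehicle, then incubated 15 min with membranes. The reaction was stopped with ice-cold BSA (final 0.07%) and centrifuged, and supernatant radioactivity was counted. IC50 from ≥4 concentrations; n = 6.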

Series [4] addresses Phospholipase A2, major isoenzyme (Sus scrofa, UniProt P00592). The series is described as follows: Inhibition of pig pancreatic group 1 secretory phospholipase A2 by liquid scintillation counting. A digest of the protocol: as §2
Series [5] addresses T2, Phospholipase A2, membrane associated (Homo sapiens) (UniProt P14555).
T2 sequence (whole entry): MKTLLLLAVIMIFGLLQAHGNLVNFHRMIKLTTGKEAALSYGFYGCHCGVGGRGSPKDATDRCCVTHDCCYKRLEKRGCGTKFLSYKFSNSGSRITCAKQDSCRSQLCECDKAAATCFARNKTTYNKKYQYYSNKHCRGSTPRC
The series can be described thus: Inhibition of human synovial recombinant group 2 secretory phospholipase A2 at 10 uM by liquid scintillation counting. The gist of the method: as §2

Series [6] deals with T3, Phospholipase A2, membrane associated (Homo sapiens, UniProt P14555).
T3 sequence (P14555 whole entry): T2 sequence (whole entry)
The series can be described thus: Inhibition of human synovial recombinant group 2 secretory phospholipase A2 by liquid scintillation counting. A digest of the protocol:
as §2

The target of series [7] is T4, Phospholipase A2 (Apis mellifera) (UniProt P00630).
T4 sequence (whole entry): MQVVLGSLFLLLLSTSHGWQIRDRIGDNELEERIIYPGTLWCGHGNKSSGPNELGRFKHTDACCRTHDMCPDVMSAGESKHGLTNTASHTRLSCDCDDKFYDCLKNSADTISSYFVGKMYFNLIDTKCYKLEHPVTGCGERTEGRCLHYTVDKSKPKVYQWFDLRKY
The series can be described thus: Inhibition of bee venom group 3 secretory phospholipase A2 at 10 uM by liquid scintillation counting. The gist of the method: as §1

A further series addresses T5, Phospholipase A2 (Apis mellifera, UniProt P00630).
T5 sequence (P00630 whole entry): T4 sequence (whole entry)
The series is described as follows: Inhibition of bee venom group 3 secretory phospholipase A2 by liquid scintillation counting. The gist of the method: as §1

Series [8] concerns the target T1, Cytosolic phospholipase A2 (Mus musculus). The series is described as follows: Inhibition of group 4 cytosolic phospholipase A2 in mouse RAW264.7 cells. The class given is cell-based. A digest of the protocol: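 Enzyme source was cytosolic fractions of RAW 264.7 cells. Substrate was 1-palmitoyl-2-[14C]arachidonyl-PC (2 × 10^6 cpm). Compounds were added in methanol (final <1%) just before the enzyme. After 60 min at 37 °C, the reaction was stopped with isopropanol/heptane/0.5 M H2SO4 and extracted into hexane with silica gel. Released arachidonate was counted.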

The nature of series [9]: Cytotoxicity against human neutrophils assessed as inhibition of cell viability at 10 uM after 16 to 40 hrs by MTT assay. The class given is cell-based, Neutrophil. To be noted: read-out: INH. The gist of the method:
(§3)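 Cytotoxicity measured on purified human neutrophils as mitochondrial-dependent reduction of MTT to formazan; compounds tested up to 10 µM, reported as % inhibition of viability. Mean ± SEM, n = 6.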
(In general: Tetrazolium dyes change colour on reduction, which living cells bring about.)

The subject of series [10] is Neutrophil. The series is described as follows: Inhibition of TPA-induced chemiluminescence response in human neutrophils at 10 uM after 7 mins. It is filed as functional. A digest of the protocol: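 Neutrophils (2.5 × 10^6/mL) mixed with luminol (40 µM) and stimulated with 1 µM TPA; chemiluminescence read at 7 min, the time of maximal production. % inhibition at 10 µM; mean ± SEM, n = 6.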

Series [11] concerns Neutrophil. The series is described as follows: Inhibition of cytochalasin B and fMLP-stimulated human neutrophil degranulation assessed as inhibition of elastase release at 10 uM preincubated for 5 mins before cytochalasin B and fMLP challenge measured after 20 mins by microtiter plate assay. The class given is functional. The gist of the method: (§4)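 Neutrophils (2.5 × 10^6/mL) preincubated 5 min with compound or vehicle, then stimulated 10 min at 37 °C with cytochalasin B (10 µM) + FMLP (10 nM). Supernatants incubated 20 min at 37 °C with Boc-L-alanine p-nitrophenyl ester (200 µM); p-nitrophenol read at 414 nm. IC50 from ≥4 concentrations, n = 6.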

The test system of series [12] is Neutrophil. The series is described as follows: Inhibition of cytochalasin B and fMLP-stimulated human neutrophil degranulation assessed as inhibition of elastase release preincubated for 5 mins before cytochalasin B and fMLP challenge measured after 20 mins by microtiter plate assay. It is filed as functional, cell-based. A digest of the protocol: as §4
Series [13] in a line: Cytotoxicity against human neutrophils up to 10 uM after 16 to 40 hrs by MTT assay. It is filed as cell-based. To be noted: neutrophil. A digest of the protocol:
as §3

Setting [14] is: Homo sapiens, Neutrophil, read-out: IC50.

Chain of Phospholipase A2, major isoenzyme (Sus scrofa) (P00592 23-146 limits assumed): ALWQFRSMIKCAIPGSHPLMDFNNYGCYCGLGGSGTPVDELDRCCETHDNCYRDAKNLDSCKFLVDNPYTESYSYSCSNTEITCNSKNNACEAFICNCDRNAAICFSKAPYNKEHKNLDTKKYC
Chain of Phospholipase A2, major isoenzyme (P00592 whole entry): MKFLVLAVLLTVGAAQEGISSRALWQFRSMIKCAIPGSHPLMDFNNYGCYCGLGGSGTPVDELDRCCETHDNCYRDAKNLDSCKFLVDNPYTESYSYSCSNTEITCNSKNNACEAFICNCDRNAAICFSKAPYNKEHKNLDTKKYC

In the case of `CC1=C(CC/C(C)=C/CCC2=CC[C@H](C3=CC(=O)O[C@H]3O)O[C@H]2O)C(C)(C)CCC1`, the inhibition amounted to 17% in [1] and 44.6% in series [2].

As for `COC1=CC(=O)C(O)=C(C[C@@]2(C)CC[C@]3(C)C(C)=CCC[C@H]3[C@H]2C)C1=O` [BOLINAQUINONE], the inhibition in series [1] was 26%; in series [3], 86.4%; in series [5] it was 100%; in [7] it was 99.1%. Moreover, the IC50 came to 400 nM in [4], 200 nM in series [6], 100 nM against Phospholipase A2 and 5200 nM in the series on Neutrophil [12] (setting [14]). Also, the inhibition result in series [8] is “inactive”. Besides, the cytotoxicity at 10 µM in [9] came out at 14%. For the same compound, the results for the inhibition at 10 µM in the series with Neutrophil [10] and in the series with Neutrophil [11] were 40.1% and 68.1%, respectively.

`COC(=O)[C@]1(O)C=C(OC)C(=O)[C@@H]1C[C@@]1(C)CC[C@]2(C)C(C)=CCC[C@H]2[C@H]1C` [DYSIDENONE A]: the inhibition result in series [8] was “inactive”. The Activity entry in series [13] was “Non-toxic”.

On to `COC(=O)[C@@]1(O)C=C(OC)C(=O)[C@H]1C[C@@]1(C)CC[C@]2(C)C(C)=CCC[C@H]2[C@H]1C` [DYSIDENONE B], for which the inhibition entry in series [8] is “inactive”. Besides, in [13], the Activity entry is on record as “Non-toxic”.

Take `CC1=CCC[C@H]2[C@@H](C)[C@@](C)(CC3=C(O)C(=O)C=C(NCCS(=O)(=O)O)C3=O)CC[C@]12C` [DYSIDINE]: the inhibition in [1] turned out to be 0.7%; in [3], 1.2%; in [5] it was 73.8%; in [7], 33.4%. The figures for the IC50 (in series [6]; in the series on Neutrophil [12] (setting [14]); with Neutrophil [12] (neutrophil)) were 2000 nM, 1300 nM and “Dose-dependent effect”, respectively. The inhibition result in series [8] was “inactive”. Besides, the Activity entry in series [13] is listed as “Non-toxic”. Moreover, the cytotoxicity at 10 µM in series [9] came out at 0.3%. Also, the inhibition at 10 µM came to 44.4% with Neutrophil [10] and 90.7% with Neutrophil [11].

One may read the inhibition as the change of the read-out against control, counted positive when it falls. The IC50 is the concentration that gives 50% inhibition.
